Test results from ChEMBL document CHEMBL1938357, “Inhibition of Dengue virus and West Nile virus proteases by click chemistry-derived benz[d]isothiazol-3(2H)-one derivatives” (Bioorg Med Chem, 2012).
pIC50, pKi: −log10 of the molar value. The source made the active and inactive calls. The rule behind the calls is not given here.

Assays:
dengue virus type 2 [1] = test: Inhibition of Dengue virus 2 NS2B-NS3 protease expressed in Escherichia coli using Bz-Nle-Lys-Arg-Arg-AMC as substrate at 25 uM measured every 90 sec upto 30 mins by spectrofluorometry
Method in brief: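 DENV2 NS2B(hydrophilic cofactor)-NS3pro, linked via Q-R and expressed in E. coli Top 10 F′, at 25 nM in 200 mM Tris-HCl pH 9.5, 6 mM NaCl, 30% glycerol. Compound at 25 μM (1% DMSO final) was pre-incubated at room temperature with enzyme. Bz-Nle-Lys-Arg-Arg-AMC added at 5.0 μM; read at 37 °C, ex 380/em 460 nm, every 90 s up to 30 min. % inhibition from RFU ± compound; triplicate averages.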

dengue virus type 2 [2] = test: Inhibition of Dengue virus 2 NS2B-NS3 protease expressed in Escherichia coli using Bz-Nle-Lys-Arg-Arg-AMC as substrate at 25 uM measured every 90 sec upto 30 mins by spectrofluorometry in the presence of 0.1% CHAPS
Method in brief: (§1)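 Detergent re-screen: 200 mM Tris-HCl pH 9.5, 6 mM NaCl, 30% glycerol, 0.1% CHAPS, with DENV2 NS2B-NS3pro at 25 nM or WNV NS2BH-NS3pro (5-residue spacer) at 28 nM. Compound at 25 μM, 1% DMSO final, pre-incubated at room temperature with enzyme. Substrate Bz-Nle-Lys-Arg-Arg-AMC at 5.0 μM; fluorescence at 380/460 nm at 37 °C over 30 min. Percent inhibition from RFU with vs without compound; triplicate averages.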

[3] = Inhibition of Dengue virus 2 NS2B-NS3 protease expressed in Escherichia coli using Bz-Nle-Lys-Arg-Arg-AMC as substrate measured every 90 sec upto 30 mins by spectrofluorometry; design: species or system dengue virus type 2
Method in brief: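 Inhibitors at 10 nM, 50 nM, 0.1, 1, 2, 5, 10 and 25 μM were incubated 15 min with DENV2 NS2B-NS3pro (50 nM) in 200 mM Tris-HCl, 6 mM NaCl, 30% glycerol, pH 9.5. Bz-Nle-Lys-Arg-Arg-AMC (5.0 μM) was then added. Signal recorded at 37 °C (ex 380, em 460 nm) with buffer subtracted. IC50 derived by curve fitting.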

[4] = Inhibition of Dengue virus 2 NS2B-NS3 protease expressed in Escherichia coli using Bz-Nle-Lys-Arg-Arg-AMC as substrate by spectrofluorometry; design: species or system dengue virus type 2
West Nile virus = test: Inhibition of West Nile virus NS2B-NS3 protease expressed in Escherichia coli using Bz-Nle-Lys-Arg-Arg-AMC as substrate at 25 uM measured every 90 sec upto 30 mins by spectrofluorometry; method in brief: as §1

| inhibition (dengue virus type 2 [1]) | inhibition (dengue virus type 2 [2]) | pIC50 [3] | inhibition (West Nile virus) | Compound | pKi [4] |
| --- | --- | --- | --- | --- | --- |
| Active | Active | 5.46 | Active | O=C(Cn1sc2ccccc2c1=O)Nc1cccc(OCc2cn(CC(=O)Nc3ccccc3Oc3ccccc3)nn2)c1 | 5.32 |
| Active | Active | 4.87 | Active | O=C(Cn1cc(COc2cccc(NC(=O)Cn3sc4ccccc4c3=O)c2)nn1)Nc1ccccc1 |  |
| Active | Active | 5.35 | Active | O=C(Cn1cc(COc2cccc(NC(=O)Cn3sc4ccccc4c3=O)c2)nn1)Nc1ccc(Oc2ccccc2)cc1 |  |
| Active | Active |  |  | O=C(Cn1sc2ccccc2c1=O)NCc1cn(CC(=O)Nc2cccc(Oc3ccccc3)c2)nn1 |  |
| Active | Active |  |  | COC(=O)c1cccc(Cn2cc(COc3cccc(NC(=O)Cn4sc5ccccc5c4=O)c3)nn2)c1 |  |
| Active | Active | 5.21 | Active | O=C(Cn1sc2ccccc2c1=O)Nc1cccc(OCc2cn(CC(=O)c3ccccc3)nn2)c1 |  |
| inactive |  |  |  | COc1ccc(Cn2cc(CNC(=O)Cn3sc4ccccc4c3=O)nn2)cc1 |  |
| inactive |  |  |  | O=C(Cn1sc2ccccc2c1=O)NCc1cn(Cc2cccc(F)c2)nn1 |  |
| inactive |  |  |  | O=C(Cn1sc2ccccc2c1=O)NCc1cn(CSc2ccccc2)nn1 |  |
| Active | Active | 5.34 | Active | O=C(Cn1cc(COc2cccc(NC(=O)Cn3sc4ccccc4c3=O)c2)nn1)Nc1cccc(Oc2ccccc2)c1 |  |
| inactive |  |  |  | O=C(Cn1sc2ccccc2c1=O)NCc1cn(CC(=O)Nc2ccccc2)nn1 |  |
| Active | Active | 5.31 | Active | O=C(Cn1sc2ccccc2c1=O)NCc1cn(CC(=O)Nc2ccc(Oc3ccccc3)cc2)nn1 |  |

Further lines, the compound ahead of its results:

| Compound | inhibition (dengue virus type 2 [1]) | inhibition (dengue virus type 2 [2]) | pIC50 [3] | inhibition (West Nile virus) | pKi [4] |
| --- | --- | --- | --- | --- | --- |
| O=C(Cn1sc2ccccc2c1=O)NCc1cn(CC(=O)Nc2ccccc2Oc2ccccc2)nn1 | inactive |  |  |  |  |
| O=C(Cn1sc2ccccc2c1=O)NCc1cn(Cc2ccc(F)cc2)nn1 | inactive |  |  |  |  |
| COC(=O)c1cccc(Cn2cc(CNC(=O)Cn3sc4ccccc4c3=O)nn2)c1 | inactive |  |  |  |  |
| CC(C)(C)OC(=O)Cn1cc(CNC(=O)Cn2sc3ccccc3c2=O)nn1 | inactive |  |  |  |  |
| O=C(Cn1sc2ccccc2c1=O)NCc1cn(CCc2ccccc2)nn1 | inactive |  |  |  |  |
| O=C(Cn1sc2ccccc2c1=O)NCc1cn(CCOc2ccccc2)nn1 | inactive |  |  |  |  |
| O=C(Cn1sc2ccccc2c1=O)NCc1cn(CC(=O)c2ccccc2)nn1 | inactive |  |  |  |  |
| O=C(Cn1sc2ccccc2c1=O)NCc1cn(Cc2ccccc2)nn1 | inactive |  |  |  |  |
| O=C(O)Cn1cc(CNC(=O)Cn2sc3ccccc3c2=O)nn1 | inactive |  |  |  |  |
| O=C(Cn1sc2ccccc2c1=O)NCc1cn(CCCc2ccccc2)nn1 | inactive |  |  |  |  |
